Data set [1] has as its system Plasmodium berghei. Description: Antimalarial activity against Plasmodium berghei ANKA infected in C57BL/6 mouse assessed as decrease in parasitemia at 18 mg/kg, po administered 24 hrs post-infection measured after 3 days by Giemsa microscopy relative to vehicle treated control. It counts as functional. Set-up: scale not given: the % may be the effect or the level left. The essentials: (§1)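 Male C57BL/6J mice, 5 weeks old, about 20 g, infected i.p. on day 0 with 5 × 10⁷ P. berghei ANKA-parasitized erythrocytes. At 24 h post-infection, four mice per group received one oral dose in 7:3 Tween 80:ethanol diluted in water: trioxane 6 mg/kg plus mefloquine HCl 18 mg/kg, or trioxane 7.5 mg/kg plus mefloquine HCl 15 mg/kg. Untreated infected controls were included. Blood parasitemia was read by Giemsa microscopy.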

Data set [2] concerns Plasmodium berghei. Description: Antimalarial activity against Plasmodium berghei ANKA infected in C57BL/6 mouse assessed as decrease in parasitemia at 15 mg/kg, po administered 24 hrs post-infection measured after 3 days by Giemsa microscopy relative to vehicle treated control. In kind it is functional. Also noted: scale not given: the % may be the effect or the level left. The essentials:
as §1

For data set [3], the system named is Plasmodium berghei. Briefly: Antimalarial activity against Plasmodium berghei ANKA infected in C57BL/6 mouse assessed as host survival at 18 mg/kg, po administered 24 hrs post-infection (reference value: 6.8 days). In kind it is functional.
Data set [4] relates to Plasmodium berghei. Briefly: Antimalarial activity against Plasmodium berghei ANKA infected in C57BL/6 mouse assessed as host survival at 15 mg/kg, po administered 24 hrs post-infection (reference value: 6.8 days). In kind it is functional.
In data set [5] the test system is Mus musculus. Description: Toxicity in Plasmodium berghei ANKA infected C57BL/6 mouse assessed as effect on longevity at 100 mg/kg, po administered 24 hrs post-infection measured after 3 days. It counts as organism-based. Also noted: dose 100 mg/kg, route oral. The conditions noted are these: in vivo, 72 h.
Data set [6] relates to Plasmodium berghei. Description: Antimalarial activity against Plasmodium berghei ANKA infected in C57BL/6 mouse assessed as host survival at 100 mg/kg, po administered 24 hrs post-infection (reference value: 6.8 days). In kind it is functional.
Data set [7] has as its system Plasmodium falciparum. Description: Antimalarial activity against Plasmodium falciparum NF54. In kind it is functional, organism-based.

Take `O[C@@H](c1cc(C(F)(F)F)nc2c(C(F)(F)F)cccc12)[C@H]1CCCCN1` (relative stereo) [(S,R)-MEFLOQUINE]: the Activity in data set [1] and in data set [2] was more than 99.9% in each case. Moreover, the Survival amounted to 19.8 days in data set [3] and 15.5 days in data set [4].

`CSc1cccc(NC(=O)CC[C@H]2O[C@@H]3O[C@@]4(C)CC[C@H]5[C@H](C)CC[C@@H]([C@H]2C)[C@@]35OO4)c1`: the Activity result in data set [5] is listed as “Non-toxic”. Also, in data set [6], the Survival was 15 days. Also, in data set [7], the EC50 – broadly, the concentration at which the effect is half-maximal – was 9.1 nM.

Turning to `C[C@H]1[C@@H](CCC(=O)Nc2cccc([S@@+](C)[O-])c2)O[C@@H]2O[C@@]3(C)CC[C@H]4[C@H](C)CC[C@@H]1[C@@]24OO3`, the EC50 in data set [7] was found to be 29 nM.

With `C[C@H]1[C@@H](CCC(=O)Nc2cccc([S@+](C)[O-])c2)O[C@@H]2O[C@@]3(C)CC[C@H]4[C@H](C)CC[C@@H]1[C@@]24OO3`, the EC50 in data set [7] is 23 nM.

For `C[C@H]1[C@@H](CCC(=O)Nc2cccc(S(C)(=O)=O)c2)O[C@@H]2O[C@@]3(C)CC[C@H]4[C@H](C)CC[C@@H]1[C@@]24OO3`, a half-maximal effect in data set [7] (EC50) was put at 21 nM.

For `C[C@@H]1CC[C@H]2[C@@H](C)C(=O)O[C@@H]3O[C@@]4(C)CC[C@@H]1[C@]32OO4` [ARTEMISININ], the EC50 in data set [7] turned out to be 10 nM.

For `CCCCN(CCCC)CC(O)c1cc(Cl)cc2c1-c1ccc(Cl)cc1/C2=C/c1ccc(Cl)cc1` (stereo not given) [LUMEFANTRINE], the Activity in data set [1] was more than 99.9%.

As for `CSc1cc(NC(=O)CC[C@H]2O[C@@H]3O[C@@]4(C)CC[C@H]5[C@H](C)CC[C@@H]([C@H]2C)[C@@]35OO4)cc(SC)c1`, the Activity entry in data set [5] is recorded as “Non-toxic”. Moreover, the Survival in data set [6] came out at 7.5 days. The molecule further yielded an EC50 in data set [7] of 6.5 nM.

These data come from ChEMBL document CHEMBL1944586, “Malaria-infected mice are completely cured by one 6 mg/kg oral dose of a new monomeric trioxane sulfide combined with mefloquine” (J Med Chem, 2012).
